HSF-1 act: increases HSF-1 driven luciferase reporter signal; NIH3T3-HGL HSF-1 luciferase reporter, MG132, 8 h; 100% = twice DMSO control signal; activation, % at 9 µM; 1.7% of 300,000 active; AID 504408;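 active = mean replicate activation of at least 50% with a set share of replicates each reaching 50%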;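 note: 0% = median of the neutral control wells and 100% = twice that signal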
Hsp70 activator: Hsp70 transcriptional activation, primary screen | AID 1203 | HeLa Hsp70 promoter luciferase reporter, luminescence; scaled: vehicle 0, proteasome-inhibitor control 100% | 0.04% of 200,000 active | activation, % at 10 µM;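 active = activation above the mean across all tested compounds plus 3 SD, cutoff set per campaign, cut at about 5.5% in these data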;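 note: 100% = MG132 at 30 µM as the positive control and 0% = DMSO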
Lmaj promast: reduces viability of Leishmania major promastigotes | 9% of 200,000 active | AID 1063 | resazurin fluorescence viability | inhibition, % at 10 µM; in the data active = inhibition above about 50%;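 note: promastigotes grown with compound for 44 hours at 28 °C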
T cruzi repl: T. cruzi replication inhibition; 1.4% of 300,000 active; T. cruzi beta-gal in NIH3T3, luminescence, 90 h; inhibition, % (test concentration not listed);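 active = mean inhibition across valid replicates above about 55%, limit read from the data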;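 note: signal also drops with host cell toxicity which is not excluded here; 0% = plate median of DMSO wells and 100% = zero luminescence signal; higher percent means less beta-gal luminescence so fewer parasites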
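Material: NIH/3T3 host cells with β-galactosidase reporter T. cruzi; Input: 5,000 host fibroblasts per well; Medium: DMEM, 2% fetal bovine serum; Compound: 50 nL DMSO compound solution per well; Schedule: 3 h host attachment, then at least 90 h co-culture; Detection: luminescent β-galactosidase signal after 60 min lysis.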
HSF1 inhib: HSF1 inhibition | 0.77% of 300,000 active | activity change, negative = inhibition, % at 7.5 µM (by protocol) | NIH3T3-HGL HSE-luciferase, MG132-induced, luminescence 8 h; stronger effect = lower value;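 active = more than half of replicate wells show activity change below -50%, luminescence cut by over half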;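 note: luciferase reports HSF-1 transcriptional activity via heat shock element; 0% = median of DMSO wells and -100% = zero luminescence signal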
Starred values were filed as active, the others as inactive; / = not tested or not shown. Many of the other results were omitted from the sample, so hits are more common in it than they were.

SMILES	HSF-1 act	Hsp70 activator	Lmaj promast	T cruzi repl	HSF1 inhib
CCc1ccc(N2CC(C(=O)N3CCN(c4ccccn4)CC3)CC2=O)cc1 (stereo not given)	0	/	/	-4	-6
CN(C)CC#CCOC(c1ccccc1)c1ccccc1	-2	0	99*	12	3
CCC(C)NCCCOc1c(C)cc(C)cc1Br (stereo not given)	-2	0	99*	9	0
CCCCn1c(SCc2nc(N)nc(N3CCCCC3)n2)nc2c1c(=O)n(C)c(=O)n2C	10	0	2	25	-2
COC(=O)c1ccc(NC(=O)CN2CCN(c3ccccn3)CC2)cc1	27	0	-2	-3	1
Cc1cc([N+](=O)[O-])nn1CC(=O)NCc1ccco1	0	0	50*	-5	2
CCOc1ccc(C(C)=O)cc1CN1C(=O)NC2(CCCCCCC2)C1=O	-7	0	-5	5	-9
O=C(CCN1C(=O)S/C(=C\C=C\c2ccccc2)C1=O)Nc1ccc(O)cc1	100*	/	/	-18	69
CCOC(=O)c1ccc(/C=C2/C=C(c3ccccc3)N(c3ccc(Cl)c(C(=O)O)c3)C2=O)cc1	13	0	-3	-8	-7
CN(C)S(=O)(=O)c1ccc(NC(=O)COc2ncnc3sccc23)cc1	-4	0	1	4	0
Cc1csc(NC(=O)CCc2nc3ccccc3s2)n1	52*	0	12	25	19
C#CCNC(=O)C1=C[C@@H](c2ccc(C#C)cc2)C[C@@H](OCc2ccc(CO)cc2)O1	-6	/	/	7	-2
CCc1ccc(C(=O)CSc2nc3ccccc3c(=O)[nH]2)cc1	2	0	98*	-3	15
COc1cccc(CNC(=O)CN2C(=O)COc3ccc(S(=O)(=O)N4CCCC4)cc32)c1	-9	/	/	-3	-4
COc1ccc(-c2cc(C(=O)NC(Cc3cc4ccccc4[nH]3)C(=O)O)c(C)o2)cc1OC (stereo not given)	-10	0	-1	8	-7
COc1ccccc1C(=O)NCC(=O)N/N=C/c1cc(Br)ccc1OC(=O)/C=C\c1ccco1	30	0	92*	0	6
COc1cccc(NC(=S)N/N=C2\CC3CCC2(C)C3(C)C)c1 (stereo not given)	16	0	89*	19	2
COc1ccc2c(c1)CCc1sc(NC(=O)c3ccco3)nc1-2	32	0	12	-6	26
CCOC(=O)C1(Cc2ccccc2)CCN(Cc2cccn2-c2cccnc2)CC1	19	0	18	10	0
OC1(c2cccc(C(F)(F)F)c2)CCN(Cc2nnnn2Cc2ccccc2)CC1	4	0	18	8	-6
Cc1cc(C)c2oc(-c3cccc(NC(=O)c4ccc(F)cc4)c3)nc2c1	6	0	65*	-10	5
Cc1c(Cl)cccc1NC(=O)c1cc(-c2ccccc2O)n[nH]1	87*	0	-5	-16	69
O=C(COC(=O)c1cccc(NS(=O)(=O)c2ccc(F)c(F)c2)c1)NC(=O)NC1CCCCC1	2	0	82*	-1	11
COc1ccc(CNC(=O)CN(C(=O)CCC(=O)Nc2ccccn2)c2ccc(C)cc2)cc1	15	/	/	12	5
Cc1cccc2nc(-c3ccccc3)nc(N3CCC(O)(c4ccc(Cl)cc4)CC3)c12	33	0	79*	60*	2
SMILES	HSF-1 act	Hsp70 activator	Lmaj promast	T cruzi repl	HSF1 inhib
O=C(CNS(=O)(=O)c1c(Cl)cccc1Cl)OCc1csc(-c2ccccc2)n1	1	0	57*	-11	-10
Clc1ccc(CNC2CCN(Cc3ccccc3)CC2)cc1	81*	/	/	3	40
CC1(C)C2CC=C(/C=N/NC(=O)c3ccccc3O)C1C2 (stereo not given)	16	0	7	9	-4
CC(C)OC(=O)/C(=C/c1ccc2c(c1)c1ccccc1n2C)NC(=O)c1ccccc1	27	0	40	19	20
Cc1cc(Cn2ccnc2)c(C)c([N+](=O)[O-])c1Cn1ccnc1	-10	/	/	60*	0
CC(=O)NC(=S)NNC(=O)COc1ccc(Br)cc1	/	0	87*	/	/
Cc1cc(C)cc(N(CCC(=O)O)S(=O)(=O)c2ccc(Cl)cc2)c1	21	0	-6	-2	10
COc1ccc(-c2nc(-c3ccc4c(c3)OCO4)[nH]c2-c2ccc(OC)cc2)cc1	-14	0	90*	49	-8
CC1CCCN(c2nc(N(C)c3ccccc3)nc(N)c2[N+](=O)[O-])C1 (stereo not given)	-3	/	/	28	-9
O=C(N/N=C/C=C\c1ccccc1)c1cnccn1	-11	0	-3	-16	-2
Cc1ccc(S(=O)(=O)N2CCC(=O)N(CCOCc3ccc(F)cc3)CC2)cc1	11	0	15	1	6
COc1ccc2nc(NC(=O)CN3CCOCC3)sc2c1	-91	0	-2	-25	-89*
CN(C)CCNC(=O)c1cc2sc3ccccc3c2s1	18	0	84*	59*	-2
COc1ccc(C(=O)/C=C2/C(=O)Nc3ccccc32)cc1OC	243*	/	/	13	181
O=C(NCc1ccc(F)cc1)C1CCN(S(=O)(=O)c2cccc3nonc23)CC1	-1	/	/	7	-1
Fc1ccccc1NC(=S)N(CCCN1CCOCC1)Cc1cccnc1	-5	0	11	3	4
CC(=O)/C(=C/c1ccccc1)C(=O)Nc1ccccc1C	55*	0	96*	4	31
CCN1CCCC1CNC(=O)c1cc2c(-c3cccc(OC)c3)nn(C)c2s1 (stereo not given)	2	0	82*	40	-5
C=CCNC(=O)c1cc(Cl)ccc1[N+](=O)[O-]	12	0	-4	-9	-2
S=C(NCCc1ccc(Cl)cc1)NC1CCCC1	27	0	18	-35	14
O=C(O)c1cc2ncc(CCO)cn2n1	-16	0	-1	-29	-1
CCCCC(=O)NC(=S)NNC(=O)c1ccc(OC)cc1	-1	0	58*	-14	-3
COc1cccc(-c2cnc(NCc3cc(Cl)ccc3O)n2C)c1	-5	0	63*	6	-12
CCc1ccc(NC(=O)C/C(C)=N/NC(=O)COc2ccc(C)cc2Br)cc1	59*	/	/	-8	40
CSc1nc(NCc2ccccc2)c2c3c(sc2n1)CN(C)CC3	-4	0	35	55*	-1
Cc1cc(-c2ccccc2)nc(SCc2ccc(C(=O)O)cc2)n1	-10	/	/	-1	-2
COc1ccc(CNC(=O)C2CCN(S(=O)(=O)c3cccc4nonc34)CC2)cc1	7	/	/	-2	-1
COc1cc2c(O)c3c(c(-c4ccc5c(c4)OCO5)c2cc1OC)C(=O)OC3	-10	0	2	57*	1

Screening data (PubChem BioAssay)
